# RBBP9 inhibitor: human RBBP9 hydrolase inhibition. recombinant RBBP9, FP-Rh probe fluorescence polarization. inhibition, % at 7.94 µM. 220,000 compounds, 0.2% hits. AID 1515;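 active means inhibition above the campaign mean of all tested compounds plus 3 SD, cut at about 14% in these data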
#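 Assay system: recombinant human RBBP9; Reagent: Serine-hydrolase probe FP-Rh, 375 nM pre-mixing; Doses: 7.94 µM single dose, 0.794% DMSO; Incubation: 30 min then 45 min, 25 °C; Detection: fluorescence polarization (mP), excitation 525 nm, emission 598 nm; Evaluation: percent inhibition from mP, scaled between DMSO and no-protein wells.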
# LYPLA2 inh: LYPLA2 (human) inhibition in PME1 counter-screen; O95372; inhibition, % at 5.9 µM; recombinant LYPLA2, FP-Rh probe fluorescence polarization; 320,000 compounds, 0.38% hits;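 active means inhibition above the screen-wide mean plus 3 SD, limit set per campaign, cut at about 26% in these data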
# PME-1 primary: PME-1 (human) inhibition | Q9Y570 | 320,000 compounds, 0.53% hits | recombinant PME-1, FP-Rh probe fluorescence polarization | AID 2130 | inhibition, % at 5.9 µM;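 active means inhibition above the campaign mean of all compounds plus 3 SD, cut at about 26% in these data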;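 further: competitive labeling of PME-1 active site by serine hydrolase directed probe; inhibitors block probe labeling so polarization falls and inhibition rises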
# Target sequence (Q9Y570 whole entry, looked up): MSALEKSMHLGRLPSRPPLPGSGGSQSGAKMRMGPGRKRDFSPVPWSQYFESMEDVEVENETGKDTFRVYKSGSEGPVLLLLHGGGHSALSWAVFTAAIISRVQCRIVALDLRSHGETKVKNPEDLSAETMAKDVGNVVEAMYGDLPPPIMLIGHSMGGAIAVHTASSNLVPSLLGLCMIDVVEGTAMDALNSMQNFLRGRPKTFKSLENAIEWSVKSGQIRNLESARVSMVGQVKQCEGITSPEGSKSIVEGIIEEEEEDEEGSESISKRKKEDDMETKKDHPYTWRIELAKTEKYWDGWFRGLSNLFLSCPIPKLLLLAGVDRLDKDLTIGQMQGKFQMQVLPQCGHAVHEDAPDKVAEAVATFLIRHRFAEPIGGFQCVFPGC
# Fam108B counter: Fam108B inhibition, counter-screen for RBBP9 inhibitors | recombinant Fam108B, FP-Rh probe fluorescence polarization | inhibition, % at 9.51 µM | 300,000 compounds, 0.33% hits;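 active means inhibition above the screen mean inhibition plus 3 SD, computed separately per campaign, cut at about 18% in these data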;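 further: inhibitors lower polarization as less probe binds the enzyme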
# LYPLA1 counter: LYPLA1 (human) inhibition in PME1 counter-screen. recombinant LYPLA1, FP-Rh probe fluorescence polarization. inhibition, % at 5.9 µM. 320,000 compounds, 0.16% hits. AID 2174;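 active means inhibition above the mean of all tested compounds plus 3 SD, set per campaign, cut at about 14% in these data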;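 further: inhibitors block serine hydrolase probe labeling of LYPLA1 so polarization falls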
# Target sequence (O75608 whole entry, looked up): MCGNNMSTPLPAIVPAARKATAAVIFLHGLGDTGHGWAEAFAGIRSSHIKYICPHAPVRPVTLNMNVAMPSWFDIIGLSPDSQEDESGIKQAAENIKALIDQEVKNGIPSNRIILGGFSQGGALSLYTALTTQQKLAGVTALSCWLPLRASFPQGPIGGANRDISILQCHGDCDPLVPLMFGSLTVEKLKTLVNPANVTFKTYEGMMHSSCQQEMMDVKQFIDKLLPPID
# Fam108b inh conf: confirmation of mouse Fam108b serine hydrolase inhibitors. shares compounds with Fam108B counter. 930 compounds, 44% hits. recombinant Fam108b, FP-Rh probe fluorescence polarization. inhibition, % at 9.51 µM;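 active means inhibition above a limit from the primary screen, the mean over all compounds plus 3 SD, cut at about 19% in these data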;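 further: inhibitors free the probe so polarization falls as inhibition rises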
# Fam108b ABPP HTS: inhibits mouse Fam108b in gel-based ABPP | shares compounds with Fam108B counter | recombinant Fam108b, fluorophosphonate probe | inhibition, % at 20 µM | 260 compounds, 44% hits | AID 588649; in the data active means inhibition above about 40%
# LYPLA1 conf: LYPLA1 (human) inhibition, confirmation counter-screen. shares compounds with LYPLA1 counter. recombinant LYPLA1, FP-Rh probe fluorescence polarization. inhibition, % at 5.9 µM. 480 compounds, 69% hits;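 active means mean inhibition across replicates above the hit cutoff set in the primary screen, cut at about 15% in these data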;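 further: loss of FP-Rh probe labeling of LYPLA1 seen as lower polarization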
# LYPLA2 conf: LYPLA2 (human) inhibition, confirmation counter-screen | shares compounds with LYPLA2 inh | recombinant LYPLA2, FP-Rh probe fluorescence polarization | inhibition, % at 5.9 µM | 1,100 compounds, 72% hits | AID 2232;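 active means mean inhibition across replicates above the hit cutoff set in the primary screen, cut at about 26% in these data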;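 further: blocked labeling of the enzyme by serine hydrolase FP-Rh probe lowers polarization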
# Numbers stand for hits; – = inactive; · = not tested or not shown. Sampled rows, rich in hits. Any-hit rate of the full collection: about 0.99%.
SMILES,RBBP9 inhibitor,LYPLA2 inh,PME-1 primary,Fam108B counter,LYPLA1 counter,Fam108b inh conf,Fam108b ABPP HTS,LYPLA1 conf,LYPLA2 conf
O=C(CSc1c(F)c(F)cc(F)c1F)Nc1ccc(C2SCCS2)cc1,–,132,145,137,105,150,–,–,–
Cc1cc(C)nc(-n2nc(C)c(C3(O)C(=O)Nc4ccccc43)c2N)n1 (stereo not drawn),–,–,–,–,–,·,·,·,·
COc1ccc(OC)c(-c2c3cc(O)c(=O)cc-3oc3cc(O)c(O)cc23)c1,–,77,59,73,85,110,·,–,–
COCCn1c(SCCCC(=O)c2ccc(Br)cc2)nnc1-c1ccncc1,–,–,–,–,–,·,·,·,·
CCn1c2ccccc2c2nnc(SCc3ccccc3)nc21,–,–,–,–,–,·,·,·,·
CCCCn1c(NS(=O)(=O)c2ccccc2)c(S(=O)(=O)c2ccc(C)cc2)c2nc3ccccc3nc21,–,56,28,54,64,–,·,82,91
CCOc1ccc2nc3cc(NCc4ccc(OC)cc4)ccc3c(N)c2c1,·,37,–,24,19,–,·,–,–
CCn1c(CSc2n[nH]c(N)n2)nc2cc(C(=O)O)ccc21,–,38,31,30,39,41,–,35,35
Clc1nc(-c2n[nH]nc2Cl)n[nH]1,–,–,–,–,–,·,·,·,·
COc1ccc(CCNC(=O)CSc2nnc3ccccn23)cc1,–,–,–,–,–,·,·,·,·
Cc1ccccc1OCC(=O)NNC(=S)NC(=O)c1ccccc1[N+](=O)[O-],–,–,–,–,–,·,·,·,·
Cc1ccc(C)c(OC(C)C(=O)Nc2nccs2)c1 (stereo not drawn),·,–,–,–,–,·,·,·,·
CSc1nsc(/C=C/Nc2ccc(O)cc2C)c1C#N,–,30,51,21,22,–,·,–,–
CCn1c(CSc2nnc(-c3ccncc3)n2CCOC)nc2cc(C(=O)O)ccc21,–,39,32,25,31,35,–,34,34
CCn1c(CSc2nnc(-c3cccnc3)n2-c2ccccc2C)nc2cc(C(=O)O)ccc21,–,80,76,69,77,90,–,72,72
CCN(CC)C(=O)C1c2ccccc2Oc2ccccc21,·,72,70,47,58,–,·,–,–
CC(C)(C)c1nc(SCC(=O)N2CC(=O)Nc3ccccc32)c2ccccc2n1,–,–,–,–,–,·,·,·,·
O=C1C=C(N2CCCCC2)c2ccccc2C1=O,·,27,40,69,40,82,–,37,32
COC(=O)c1cc(C)nc2c1C(=O)C(=O)C=C2N1CCOCC1,·,79,36,71,72,82,–,91,93
O=C(Nc1ccon1)c1sc2cc(Cl)ccc2c1Cl,·,–,–,–,–,·,·,·,·
O=C1c2ccccc2-c2onc3ccc(NCc4ccco4)c1c23,–,118,120,107,98,135,–,100,121
Cc1ccc(C(C(=O)Nc2ccc(C(C)C)cc2)N(C)C(=O)c2ccc(=O)[nH]c2)cc1 (stereo not drawn),–,–,–,–,–,·,·,·,·
CC(=O)c1ccc(OCCNS(=O)(=O)c2ccc(-n3cnnn3)cc2)cc1,·,–,–,–,–,·,·,·,·
O=C(CSc1ccc(Cl)cc1)Nc1ccc(C2SCCS2)cc1,–,–,–,–,–,·,·,·,·
Cn1nc(-c2ccc(Cl)cc2)nc2c(=O)n(C)c(=O)nc1-2,–,90,37,71,85,73,·,85,89
SMILES,RBBP9 inhibitor,LYPLA2 inh,PME-1 primary,Fam108B counter,LYPLA1 counter,Fam108b inh conf,Fam108b ABPP HTS,LYPLA1 conf,LYPLA2 conf
Cc1ccc(S(=O)(=O)Oc2ccc(/C=N/NC(=O)c3cccnc3)cc2)cc1,–,–,–,–,–,·,·,·,·
Cc1c(C(=O)NN)[nH]c2ccc([N+](=O)[O-])cc12,–,–,–,–,–,·,·,·,·
Cc1nn(-c2ccccc2)c(Cl)c1/C=N/Nc1ccc(S(=O)(=O)Nc2ccccc2C(=O)O)cc1[N+](=O)[O-],–,28,51,33,–,51,·,·,–
CC(=O)Oc1ccc2c(c1)Oc1cc(OC(C)=O)ccc1C21OC(=O)c2ccccc21,16,119,121,107,106,145,–,98,121
COc1cccc2c1C(=O)c1c(O)c3c(c(O)c1C2=O)C[C@](O)(C(C)=O)C[C@H]3O[C@@H]1C[C@@H](N)[C@@H](O)[C@@H](C)O1,·,50,51,43,64,42,·,64,41
CCn1c(CSc2nnc3ccccn23)nc2cc(C(=O)O)ccc21,–,43,41,50,39,55,–,52,51
OC(CSc1ccc(F)cc1)CN1CCN(c2ccccc2)CC1 (stereo not drawn),–,–,–,–,–,·,·,·,·
COc1ccc2ccccc2c1C(O)c1nccn1C (stereo not drawn),–,30,29,26,24,55,–,15,–
C=CCn1c(NC(=O)c2ccccc2Cl)c(C#N)c2nc3ccccc3nc21,–,50,–,49,39,–,·,–,86
CCNc1ccccc1CP(=O)(c1ccccc1)c1ccccc1O (stereo not drawn),·,64,70,25,51,–,·,–,–
CCn1cnc2cc(NCc3ccc(OC)cc3)ccc21,–,–,–,–,–,·,·,·,·
O=c1ccc2c(-c3ccccc3)c3ccc(O)cc3oc-2c1,·,41,–,26,46,42,–,33,29
Cc1nc(N2CCc3ccccc32)[nH]c(=O)c1CCC(C)C,–,·,·,·,·,·,·,·,·
O=c1cc2oc3cc(O)c(O)cc3c(-c3ccccc3O)c-2cc1O,–,·,·,·,·,·,·,·,·
Nc1cc(C(=O)O)c(N)c2c1C(=O)c1ccccc1C2=O,–,53,86,73,36,84,40,31,45
Cc1csc(SCC(=O)Nc2cc(S(=O)(=O)N(C)C)ccc2C)n1,·,–,–,–,–,·,·,·,·
Cn1c(=O)cc2c3c(c(N4CCCCC4)ccc31)C(=O)c1ccccc1-2,–,38,40,24,28,19,·,20,28
O=C(O)c1cccnc1SCc1cn2cc(Cl)ccc2n1,–,–,–,–,–,·,·,·,·
CCOc1cccc(/C=N/NC(=S)Nc2cc(S(=O)(=O)N3CCOCC3)ccc2N2CCOCC2)c1O,–,34,32,18,–,–,·,·,43
CC1CCN(c2c(NCC3CCC(C(=O)Nc4ccccn4)CC3)c(=O)c2=O)CC1 (stereo not drawn),–,–,–,–,–,·,·,·,·
Cc1ccc(Cl)cc1NC(=O)CN1C(=O)COc2ccc(S(=O)(=O)N3CCOCC3)cc21,·,–,–,–,–,·,·,·,·
O=C(NC1CCCc2ccccc21)C1CCN(S(=O)(=O)c2cccc3nonc23)CC1 (stereo not drawn),–,–,–,–,–,·,·,·,·
